From ChEMBL document CHEMBL1130252, “5-HT1B receptor antagonist properties of novel arylpiperazide derivatives of 1-naphthylpiperazine” (J Med Chem, 1997)

What was measured:
[1] = target: T1, 5-hydroxytryptamine receptor 1B (Homo sapiens, UniProt P28222); test: Agonist activity at 5-hydroxytryptamine 1B receptor by measuring the inhibition of forskolin-stimulated cAMP formation; format: functional
Method in brief: (§1)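 Human 5-HT1B receptors expressed in CHO-K1 cells. Agonist response read as inhibition of forskolin-stimulated cAMP formation. EC50 determined, and Emax expressed as a percentage of the maximal inhibition produced by 1 µM 5-HT. Values are the mean of two or three experiments, each run in duplicate, with individual values typically within ±10-20% of the mean.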

[2] = target: T1, 5-hydroxytryptamine receptor 1B; test: Percentage Maximal inhibition obtained with 1 uM 5-HT against 5-hydroxytryptamine 1B receptor; method in brief: as §1
[3] = target: T1, 5-hydroxytryptamine receptor 1B; test: Receptor binding affinity for cloned human 5-hydroxytryptamine 1B receptor in Cos-7 cells; format: cell-based
[4] = target: 5-hydroxytryptamine receptor 1D (Homo sapiens, UniProt P28221); test: Receptor binding affinity for cloned human 5-hydroxytryptamine 1D receptor in Cos-7 cells; format: cell-based
5-hydroxytryptamine receptor 1D, sequence (P28221 whole entry): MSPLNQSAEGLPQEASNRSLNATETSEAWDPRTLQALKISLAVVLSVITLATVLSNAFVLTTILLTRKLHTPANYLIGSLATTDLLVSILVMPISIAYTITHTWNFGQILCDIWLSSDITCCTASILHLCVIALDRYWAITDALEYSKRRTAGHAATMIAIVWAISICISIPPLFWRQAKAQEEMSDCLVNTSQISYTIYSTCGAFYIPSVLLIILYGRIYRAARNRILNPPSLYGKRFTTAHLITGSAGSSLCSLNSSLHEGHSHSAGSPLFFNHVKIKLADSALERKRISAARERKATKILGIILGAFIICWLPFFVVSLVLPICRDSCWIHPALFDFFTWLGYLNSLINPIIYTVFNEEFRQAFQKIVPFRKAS

[5] = target: T1, 5-hydroxytryptamine receptor 1B; details: 1 uM
[6] = target: T1, 5-hydroxytryptamine receptor 1B; test: Antagonism tested at 1 uM against the agonist-induced inhibitory effect of 10 nM 5-carbamoyltryptamine(5-CT); format: functional
Method in brief: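 Run in the same forskolin-stimulated cAMP system, with h5-HT1B receptors expressed in CHO-K1 cells. The compound at 1 µM was tested against the inhibition of cAMP formation produced by 10 nM 5-CT. Values are the mean of two or three experiments, each in duplicate.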

[7] = target: T2, 5-hydroxytryptamine receptor 1A (Homo sapiens, UniProt P08908); test: Receptor binding affinity for cloned human 5-hydroxytryptamine 1A receptor in HeLa cells; format: cell-based
T2 sequence (P08908 whole entry): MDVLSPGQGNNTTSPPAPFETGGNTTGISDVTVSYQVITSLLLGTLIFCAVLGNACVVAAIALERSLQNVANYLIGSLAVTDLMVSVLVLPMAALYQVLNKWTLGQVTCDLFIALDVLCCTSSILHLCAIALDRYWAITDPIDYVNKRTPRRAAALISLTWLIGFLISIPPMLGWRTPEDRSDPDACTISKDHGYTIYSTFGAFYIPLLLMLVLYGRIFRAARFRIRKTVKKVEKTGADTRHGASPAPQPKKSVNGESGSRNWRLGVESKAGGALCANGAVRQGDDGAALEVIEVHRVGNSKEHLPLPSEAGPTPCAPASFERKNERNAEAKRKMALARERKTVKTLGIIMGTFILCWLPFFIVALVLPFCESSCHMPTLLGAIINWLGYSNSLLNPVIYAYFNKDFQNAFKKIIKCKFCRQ

T1 sequence (P28222 whole entry): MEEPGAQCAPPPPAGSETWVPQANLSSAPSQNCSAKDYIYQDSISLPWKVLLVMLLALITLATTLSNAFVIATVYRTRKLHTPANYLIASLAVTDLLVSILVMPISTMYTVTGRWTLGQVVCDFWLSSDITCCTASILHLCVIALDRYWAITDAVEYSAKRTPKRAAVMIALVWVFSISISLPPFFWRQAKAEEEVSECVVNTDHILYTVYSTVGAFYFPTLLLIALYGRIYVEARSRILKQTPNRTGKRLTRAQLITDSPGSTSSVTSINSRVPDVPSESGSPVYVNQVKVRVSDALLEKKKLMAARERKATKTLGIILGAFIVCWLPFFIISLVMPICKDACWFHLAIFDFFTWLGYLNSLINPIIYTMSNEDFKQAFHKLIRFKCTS

Compound: Cc1ccccc1N1CCN(C(=O)COc2ccc3cccc(N4CCN(C)CC4)c3c2)CC1
- EC50 [1]: > 1000 nM
- Emax [2]: < 10%
- Ki [3]: 0.3 nM
- Ki [4]: 0.69 nM
- Antagonism [5]: 80%

Compound: COc1ccc2ccc(N3CCNCC3)cc2c1
- EC50 [1]: > 1000 nM
- Emax [2]: < 10%
- Antagonism [6]: 95%
- Ki [7]: 2.8 nM
- Ki [3]: 2 nM
- Ki [4]: 0.7 nM

Compound: Cc1ccccc1CN1CCN(C(=O)COc2ccc3cccc(N4CCN(C)CC4)c3c2)CC1
- EC50 [1]: > 1000 nM
- Emax [2]: < 10%
- Antagonism [6]: 87%
- Ki [7]: 22.7 nM
- Ki [3]: 0.2 nM
- Ki [4]: 0.55 nM

Compound: CN1CCN(c2cccc3ccc(OCC(=O)N4CCN(c5ccccc5C#N)CC4)cc23)CC1
- EC50 [1]: 28 nM
- Emax [2]: 48%
- Antagonism [6]: 56%
- Ki [7]: 12.3 nM
- Ki [3]: 0.38 nM
- Ki [4]: 0.51 nM

Compound: CN1CCN(c2cccc3ccc(OCC(=O)N4CCN(c5cccc6ccccc56)CC4)cc23)CC1
- EC50 [1]: > 1000 nM
- Emax [2]: < 10%
- Antagonism [6]: 57%
- Ki [7]: 114 nM
- Ki [3]: 0.43 nM
- Ki [4]: 0.88 nM

Compound: CN1CCN(c2cccc3ccc(OCC(=O)N4CCN(c5cccc6c5OCCO6)CC4)cc23)CC1
- EC50 [1]: 25 nM
- Emax [2]: 58%
- Antagonism [6]: 45%
- Ki [7]: 14.1 nM
- Ki [3]: 0.43 nM
- Ki [4]: 0.45 nM

Compound: COc1cccc(N2CCN(C(=O)COc3ccc4cccc(N5CCN(C)CC5)c4c3)CC2)c1OC
- EC50 [1]: 30 nM
- Emax [2]: 69%
- Antagonism [6]: 47%
- Ki [7]: 13.4 nM
- Ki [3]: 0.44 nM
- Ki [4]: 0.62 nM

Compound: Cc1cc(C)c(N2CCN(C(=O)COc3ccc4cccc(N5CCN(C)CC5)c4c3)CC2)c(C)c1
- EC50 [1]: 25 nM
- Emax [2]: 26%
- Antagonism [6]: 46%
- Ki [7]: 117 nM
- Ki [3]: 1.4 nM
- Ki [4]: 1.9 nM

Compound: c1ccc2c(N3CCNCC3)cccc2c1
- EC50 [1]: > 1000 nM
- Emax [2]: < 10%
- Antagonism [6]: 96%
- Ki [7]: 9.2 nM
- Ki [3]: 10.1 nM
- Ki [4]: 6.2 nM
